In ChEMBL document CHEMBL4304771, “Design, synthesis and biological activity of N-(2-phenoxy)ethyl imidazo[1,2-a]pyridine-3-carboxamides as new antitubercular agents” (Eur J Med Chem, 2019):
≈ marks a conversion by molar mass, not a printed value.

Legend:
[1] = test system: Mycobacterium tuberculosis; assay: Antitubercular activity against Mycobacterium tuberculosis H37Rv ATCC 27294 assessed as parasite growth inhibition measured after 7 days incubation by microplate alamar blue assay; format: functional; conditions: H37Rv ATCC 27294, 168 h
Method in brief: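 Strains grown to late log phase in 7H9 with 0.2% glycerol, 0.05% Tween 80 and 10% ADC. Cells washed, resuspended in PBS, filtered (8 µm) and frozen at -80 °C. Two-fold compound dilutions, 2 × 10⁵ CFU per well, 37 °C for 7 days. Tween 80 and Alamar blue then added for 16-24 h; fluorescence read at ex 530/em 590 nm. MIC = lowest concentration giving ≥90% fluorescence reduction versus mean of bacterium-only controls.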

[2] = Half-life in human hepatocytes; format: ADME, cell-based, Hepatocyte
[3] = Acute toxicity in ICR mouse assessed as decrease in animal survival at 500 mg/kg, po administered as single dose measured for 7 days; format: organism-based; conditions: in vivo, 168 h
Method in brief: (§1)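 Female ICR mice, 18-22 g, five per group, randomly assigned, fasted overnight. Single oral dose of 500 mg/kg suspended in 5% CMC; controls got 5% CMC alone (0.5 mL). Watched continuously for 4 h, then hourly to 24 h, then every 8 h for 7 days for deaths or changes. Read-out was survivors/total.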

[4] = Cmax in ICR mouse at 50 mg/kg, po administered as single dose measured for 24 hrs by HPLC analysis; format: ADME, organism-based; design: dose 50 mg/kg, route oral; conditions: in vivo
Method in brief: (§2)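 Female SPF ICR mice (18–22 g), fasted overnight, 3 per group, got a single oral 50 mg/kg dose as a suspension in 0.5% CMC. Jugular blood was drawn at 0.25, 0.5, 1, 2, 4, 6, 8 and 24 h, and serum was stored at −20 °C. Proteins were precipitated with acetonitrile, and extracts were dried, redissolved in acetonitrile and run by HPLC. Parameters came directly from the concentration–time data.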

[5] = Mean residence time in ICR mouse at 50 mg/kg, po administered as single dose measured for 24 hrs by HPLC analysis; format: ADME, organism-based; conditions: in vivo; method in brief: as §2
[6] = Acute toxicity in ICR mouse assessed as animal survival at 500 mg/kg, po administered as single dose measured for 7 days; format: organism-based; conditions: in vivo; method in brief: as §1
[7] = AUC (0 to infinity) in ICR mouse at 50 mg/kg, po administered as single dose measured for 24 hrs by HPLC analysis; format: ADME, organism-based; design: dose 50 mg/kg, route oral, time infinity; conditions: in vivo; method in brief: as §2
[8] = Half-life in ICR mouse at 50 mg/kg, po administered as single dose measured for 24 hrs by HPLC analysis; format: ADME, organism-based; conditions: in vivo; method in brief: as §2
[9] = Tmax in ICR mouse at 50 mg/kg, po administered as single dose measured for 24 hrs by HPLC analysis; format: ADME, organism-based; conditions: in vivo; method in brief: as §2

Row | SMILES | MIC [1] | further results
1 | Cc1nc2cc(Cl)ccn2c1C(=O)NCCOc1ccc(Br)cc1 | 2.68 µg/mL (≈ 6.56 µM) | –
2 | COc1ccc2nc(C)c(C(=O)NCCOc3ccc(N4CCN(C)CC4)cc3)n2c1 | 0.5 µg/mL (≈ 1.18 µM) | –
3 | Cc1nc2ccc(Cl)cn2c1C(=O)NCCOc1ccc(Br)cc1 | 0.488 µg/mL (≈ 1.19 µM) | –
4 | CCc1nc2ccc(Br)cn2c1C(=O)NCCOc1ccc(Br)cc1 | 0.025 µg/mL (≈ 0.0535 µM) | half-life [2]: 15.8 min
5 | CCc1nc2cc(Cl)ccn2c1C(=O)NCCOc1ccc(Cl)cc1 | 5.86 µg/mL (≈ 15.5 µM) | –
6 | CCc1nc2ccc(Br)cn2c1C(=O)NCCOc1ccc(N2CC3CCCCC3C2)cc1 (configuration not stated) | 0.0625 µg/mL (≈ 0.122 µM) | Activity [3]: Toxic
7 | CCc1nc2ccc(C)cn2c1C(=O)NCCOc1ccc(Br)cc1 | 0.275 µg/mL (≈ 0.684 µM) | –
8 | Cc1nc2ccc(F)cn2c1C(=O)NCCOc1ccc(Cl)cc1 | 3.84 µg/mL (≈ 11 µM) | –
9 | Cc1ccc2nc(C)c(C(=O)NCCOc3ccc(Br)cc3)n2c1 | 0.031 to 0.125 µg/mL (≈ 0.0798 to 0.322 µM) | half-life [2]: 6.5 min
10 | CO[C@H]1/C=C/O[C@@]2(C)Oc3c(C)c(O)c4c(O)c(c(/C=N/N5CCN(C)CC5)c(O)c4c3C2=O)NC(=O)/C(C)=C\C=C\[C@H](C)[C@H](O)[C@@H](C)[C@@H](O)[C@@H](C)[C@H](OC(C)=O)[C@@H]1C [RIFAMPIN] | 0.05 µg/mL (≈ 0.0608 µM) | –
11 | CCCc1nc2ccc(F)cn2c1C(=O)NCCOc1ccc(Br)cc1 | 2.68 µg/mL (≈ 6.38 µM) | –
12 | O=C(NCCOc1ccc(Br)cc1)c1c(C2CC2)nc2ccc(F)cn12 | 0.928 µg/mL (≈ 2.22 µM) | –
13 | CCc1nc2cc(Cl)ccn2c1C(=O)NCCOc1ccc(Br)cc1 | 6.35 µg/mL (≈ 15 µM) | –
14 | Cc1ccc2nc(C3CC3)c(C(=O)NCCOc3ccc(Br)cc3)n2c1 | 0.052 µg/mL (≈ 0.126 µM) | –
15 | Cc1ccn2c(C(=O)NCCOc3ccc(Br)cc3)c(C)nc2c1 | 0.463 µg/mL (≈ 1.19 µM) | –
16 | CCc1nc2ccc(Cl)cn2c1C(=O)NCCOc1ccc(Br)cc1 | 0.023 µg/mL (≈ 0.0544 µM) | half-life [2]: 35.2 min
17 | Cc1ccc2nc(C)c(C(=O)NCCOc3ccncc3)n2c1 | > 32 µg/mL | –
18 | Cc1nc2cccc(Cl)n2c1C(=O)NCCOc1ccc(Br)cc1 | 2.52 µg/mL (≈ 6.18 µM) | –
19 | CCCc1nc2ccc(C)cn2c1C(=O)NCCOc1ccc(Br)cc1 | 0.415 µg/mL (≈ 0.997 µM) | –
20 | O=c1nc(N2CCN(CC3CCCCC3)CC2)sc2c([N+](=O)[O-])cc(C(F)(F)F)cc12 [MACOZINONE] | 0.0625 µg/mL (≈ 0.137 µM) | –
21 | O=C(NCCOc1ccc(Cl)cc1)c1c(C2CC2)nc2cc(Cl)ccn12 | 32 µg/mL (≈ 82 µM) | –
22 | Cc1nc2ccc([N+](=O)[O-])cn2c1C(=O)NCCOc1ccc(Br)cc1 | 1.28 µg/mL (≈ 3.05 µM) | –
23 | CCc1nc2ccc(Br)cn2c1C(=O)NCCOc1ccc(N2CCC(C(F)(F)F)CC2)cc1 | 0.0625 µg/mL (≈ 0.116 µM) | Cmax [4]: 5080 ng/mL; MRT [5]: 113 min; survival at 168 h [6]: 100%; AUC(0-inf) [7]: 7120 ng·h/mL; half-life [8]: 283 min; Tmax [9]: 45 min
24 | CCc1nc2ccc(Cl)cn2c1C(=O)NCc1ccc(N2CCC(c3ccc(OC(F)(F)F)cc3)CC2)cc1 [TELACEBEC] | 0.0625 µg/mL (≈ 0.112 µM) | –
25 | CCc1nc2ccc(C)cn2c1C(=O)NCCOc1ccc(N2CC3CCCCC3C2)cc1 (configuration not stated) | 0.0625 µg/mL (≈ 0.14 µM) | survival at 168 h [6]: 0%
26 | CCCc1nc2ccc(Cl)cn2c1C(=O)NCCOc1ccc(Br)cc1 | 0.054 µg/mL (≈ 0.124 µM) | –

Row | SMILES | MIC [1] | further results
27 | COc1ccc(OCCNC(=O)c2c(C3CC3)nc3ccc(C)cn23)cc1 | 0.027 µg/mL (≈ 0.0739 µM) | half-life [2]: 7.8 min
28 | Cc1nc2c(C)cccn2c1C(=O)NCCOc1ccc(Br)cc1 | 13.9 µg/mL (≈ 35.9 µM) | –
29 | CCCc1nc2ccc(F)cn2c1C(=O)NCCOc1ccc(Cl)cc1 | 1.14 µg/mL (≈ 3.04 µM) | –
30 | O=C(NCCOc1ccc(Br)cc1)c1c(C2CC2)nc2cc(Cl)ccn12 | 32 µg/mL (≈ 73.6 µM) | –
31 | Cc1nc2c(Cl)cccn2c1C(=O)NCCOc1ccc(Br)cc1 | 0.505 µg/mL (≈ 1.24 µM) | –
32 | O=C(NCCOc1ccc(Br)cc1)c1c(C2CC2)nc2ccc(Cl)cn12 | 0.098 µg/mL (≈ 0.225 µM) | –
33 | CCc1nc2ccc(C)cn2c1C(=O)NCCOc1ccc(N2CCN(C)CC2)cc1 | 4 µg/mL (≈ 9.49 µM) | –
34 | CCc1nc2c(Cl)cccn2c1C(=O)NCCOc1ccc(Br)cc1 | 17.5 µg/mL (≈ 41.4 µM) | –
35 | NNC(=O)c1ccncc1 [ISONIAZID] | 0.049 µg/mL (≈ 0.357 µM) | –
36 | CCc1nc2ccc(Cl)cn2c1C(=O)NCCOc1ccc(Cl)cc1 | 0.029 µg/mL (≈ 0.0767 µM) | half-life [2]: 12.9 min
37 | Cc1nc2ccc(Br)cn2c1C(=O)NCCOc1ccc(Br)cc1 | 0.358 µg/mL (≈ 0.79 µM) | –
38 | CCc1nc2ccc(Br)cn2c1C(=O)NCCOc1ccc(N2CCN(C)CC2)cc1 | 1 µg/mL (≈ 2.06 µM) | –
39 | COc1ccc2nc(C)c(C(=O)NCCOc3ccc(N4CC5CCCCC5C4)cc3)n2c1 (configuration not stated) | 0.0625 µg/mL (≈ 0.139 µM) | Activity [3]: Toxic
40 | CCc1nc2ccc(Cl)cn2c1C(=O)NCCOc1ccc(OC)cc1 | 0.056 µg/mL (≈ 0.15 µM) | –
41 | CCCc1nc2ccc(Cl)cn2c1C(=O)NCCOc1ccc(Cl)cc1 | 0.631 µg/mL (≈ 1.61 µM) | –
42 | CCCc1nc2ccc(C)cn2c1C(=O)NCCOc1ccc(Cl)cc1 | 0.631 µg/mL (≈ 1.7 µM) | –
43 | COc1ccc2nc(C)c(C(=O)NCCOc3ccc(N4CCC(C(F)(F)F)CC4)cc3)n2c1 | 0.0625 µg/mL (≈ 0.131 µM) | Cmax [4]: 638 ng/mL; MRT [5]: 64.2 min; survival at 168 h [6]: 100%; AUC(0-inf) [7]: 754 ng·h/mL; half-life [8]: 55 min; Tmax [9]: 19.8 min
44 | Cc1nc2ccc(F)cn2c1C(=O)NCCOc1ccc(Br)cc1 | 1.21 µg/mL (≈ 3.08 µM) | –
45 | CCc1nc2ccc(Cl)cn2c1C(=O)NCCOc1ccc(N2CCN(c3ccc(F)cc3)CC2)cc1 | 0.0625 µg/mL (≈ 0.12 µM) | Cmax [4]: 3330 ng/mL; MRT [5]: 214 min; survival at 168 h [6]: 100%; AUC(0-inf) [7]: 11100 ng·h/mL; half-life [8]: 265 min; Tmax [9]: 80 min
46 | CCc1nc2ccc(C)cn2c1C(=O)NCCOc1ccc(OC)cc1 | 0.023 µg/mL (≈ 0.0651 µM) | half-life [2]: 19.5 min
47 | CCc1nc2ccc(Br)cn2c1C(=O)NCCOc1ccc(N2CCCCC2)cc1 | 0.0625 µg/mL (≈ 0.133 µM) | Cmax [4]: 983 ng/mL; MRT [5]: 169 min; survival at 168 h [6]: 100%; AUC(0-inf) [7]: 818 ng·h/mL; half-life [8]: 251 min; Tmax [9]: 15 min
48 | CCc1nc2ccc(Cl)cn2c1C(=O)NCCOc1ccncc1 | > 32 µg/mL | –
49 | Cc1ccn2c(C(=O)NCCOc3ccc(Br)cc3)c(C3CC3)nc2c1 | 5 µg/mL (≈ 12.1 µM) | –
50 | CCc1nc2ccc(Cl)cn2c1C(=O)NCCOc1ccc(N(C)C)cc1 | 0.0625 µg/mL (≈ 0.162 µM) | Cmax [4]: 2120 ng/mL; MRT [5]: 98.4 min; survival at 168 h [6]: 100%; AUC(0-inf) [7]: 3340 ng·h/mL; half-life [8]: 162 min; Tmax [9]: 15 min
51 | CCc1nc2ccc(F)cn2c1C(=O)NCCOc1ccc(Br)cc1 | 0.202 µg/mL (≈ 0.497 µM) | –
52 | COc1ccc2nc(C)c(C(=O)NCCOc3ccc(Br)cc3)n2c1 | 0.028 µg/mL (≈ 0.0693 µM) | half-life [2]: 54.2 min
